Experimental data published in ChEMBL document CHEMBL4765236, “Insights into the Antimicrobial Activity and Cytotoxicity of Engineered α-Helical Peptide Amphiphiles” (J Med Chem, 2016).
Active and inactive are the calls of the source. No cut-off for these calls is given here.

Key:
Escherichia coli [1] = experiment: Antibacterial activity against Escherichia coli ATCC 35150 assessed as bacterial growth inhibition incubated for 18 to 24 hrs by microtiter broth dilution method; assay type: functional; settings: time 18-24 hrs
How it was run: (§1)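 Log-phase cells (grown overnight at 37 °C, subcultured in MHB) diluted to 10^5 CFU/mL in MHB and mixed 1:1 with serial peptide dilutions prepared in 0.01% acetic acid/0.2% BSA. Incubated 37 °C for 18-24 h. MIC is the lowest concentration giving no growth by OD492. Reported as the average of 3-5 independent experiments.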

[2] = tested on: Salmonella enterica subsp. enterica serovar Paratyphi B; experiment: Antibacterial activity against Salmonella paratyphi B CICC 21495 assessed as bacterial growth inhibition incubated for 18 to 24 hrs by microtiter broth dilution method; assay type: functional; settings: time 18-24 hrs
How it was run: (§2)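 Log-phase bacteria grown at 37 °C in MHB, diluted to 10^5 CFU/mL, mixed 1:1 with serial peptide dilutions (peptide diluted in 0.01% acetic acid, 0.2% BSA); 37 °C for 18-24 h. MIC read by OD492 as lowest concentration giving no growth; mean of 3-5 independent experiments.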

Vibrio parahaemolyticus = experiment: Antibacterial activity against Vibrio parahaemolyticus CICC 21617 assessed as bacterial growth inhibition incubated for 18 to 24 hrs by broth dilution method; assay type: functional; settings: time 18-24 hrs; how it was run: as §1
Listeria monocytogenes [3] = experiment: Antibacterial activity against Listeria monocytogenes CICC 21662 assessed as bacterial growth inhibition incubated for 18 to 24 hrs by microtiter broth dilution method; assay type: functional; settings: time 18-24 hrs; how it was run: as §1
Listeria monocytogenes [4] = experiment: Antibacterial activity against Listeria monocytogenes CICC 21633 assessed as bacterial growth inhibition incubated for 18 to 24 hrs by microtiter broth dilution method; assay type: functional; settings: time 18-24 hrs; how it was run: as §1
Micrococcus luteus = experiment: Antibacterial activity against Micrococcus luteus CMCC 28001 assessed as bacterial growth inhibition incubated for 18 to 24 hrs by microtiter broth dilution method; assay type: functional; settings: time 18-24 hrs; how it was run: as §1
Pseudomonas fluorescens = experiment: Antibacterial activity against Pseudomonas fluorescens CICC 21620 assessed as bacterial growth inhibition incubated for 18 to 24 hrs by microtiter broth dilution method; assay type: functional; settings: time 18-24 hrs; how it was run: as §1
Staphylococcus aureus [5] = experiment: Antibacterial activity against methicillin resistant Staphylococcus aureus ATCC 43300 assessed as bacterial growth inhibition incubated for 18 to 24 hrs by microtiter broth dilution method; assay type: functional; settings: time 18-24 hrs; how it was run: as §2
Erythrocyte [6] = experiment: Hemolytic activity against human red blood cells assessed as concentration required to cause 10% hemoglobin release measured after 1 hr by microplate reader analysis; assay type: ADME, cell-based
How it was run: (§3)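 Fresh heparinized human RBCs washed three times in 10 mM PBS pH 7.4 and resuspended to about 1% (v/v) (5.4 × 10^8 cells/mL). Mixed 1:1 with peptide in PBS for 1 h at 37 °C, then centrifuged. Supernatant hemoglobin read at A540. PBS set as 0% and 0.1% Triton X-100 as 100% hemolysis. MHC is the concentration causing 10% hemolysis.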

[7] = Therapeutic index, ratio of MHC10 for human RBC to geometric mean of peptide MIC for Escherichia coli O157:H7 CICC 21530; assay type: toxicity; settings: human red blood cells (RBC), pooled result: one value given for 11 cell lines, strains, targets or settings, read-out: TI
How it was run: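 Therapeutic index = MHC (peptide concentration giving 10% hemolysis of human RBCs, 1 h, 37 °C, A540) divided by geometric mean of MICs from broth microdilution (10^5 CFU/mL in MHB, 37 °C, 18-24 h, OD492).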

Escherichia coli [8] = experiment: Antibacterial activity against Escherichia coli O157:H7 CICC 21530 assessed as bacterial growth inhibition incubated for 18 to 24 hrs in presence of 4.5 mM KCl by microtiter broth dilution method (reference value: 0.85 to > 71.5 uM); assay type: functional; settings: time 18-24 hrs
Escherichia coli [9] = experiment: Antibacterial activity against Escherichia coli O157:H7 CICC 21530 assessed as bacterial growth inhibition incubated for 18 to 24 hrs in presence of 6 mM NH4Cl by microtiter broth dilution method (reference value: 0.85 to > 71.5 uM); assay type: functional; settings: time 18-24 hrs
Escherichia coli [10] = experiment: Antibacterial activity against Escherichia coli O157:H7 CICC 21530 assessed as bacterial growth inhibition incubated for 18 to 24 hrs in presence of 2 mM CaCl2 by microtiter broth dilution method (reference value: 0.85 to > 71.5 uM); assay type: functional; settings: time 18-24 hrs
Escherichia coli [11] = experiment: Antibacterial activity against Escherichia coli O157:H7 CICC 21530 assessed as bacterial growth inhibition incubated for 18 to 24 hrs in presence of 4 mM FeCl3 by microtiter broth dilution method (reference value: 0.85 to > 71.5 uM); assay type: functional; settings: time 18-24 hrs
Cell membrane = experiment: Induction of inner membrane permeabilization in Escherichia coli O157:H7 CICC 21530 assessed as cytoplasmic beta-galactosidase release at 1 times MIC using ONPG as substrate by […]; assay type: subcellular
RAW264.7 [12] = experiment: Antiinflammatory activity against mouse RAW264.7 cells assessed as inhibition of LPS-induced nitric oxide production measured after 24 hrs by Griess reagent based ELISA; assay type: functional, cell-based; settings: dose 0.5-64 µM
How it was run: (§4)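 RAW264.7 cells plated at 1-2 × 10^5 cells/mL and stimulated with 500 ng/mL LPS with or without peptide (0.5-64 µM) for 24 h at 37 °C. Controls were untreated cells and LPS alone. TNF-α in the supernatant measured by ELISA. NO measured by Griess reagent (1% sulfanilamide, 0.1% naphthylethylenediamine, 5% phosphoric acid).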

RAW264.7 [13] = experiment: Antiinflammatory activity against mouse RAW264.7 cells assessed as inhibition of LPS-induced TNF-alpha production at 0.5 to 64 uM measured after 24 hrs by […] ELISA; assay type: functional, cell-based; settings: dose 0.5-64 µM; how it was run: as §4
HepG2 = experiment: Cytotoxicity against human HepG2 cells assessed as reduction in cell viability incubated for 24 hrs by MTT assay; assay type: functional, cell-based
How it was run: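 HepG2 survival measured by MTT assay over a peptide range of 0.25-64 µM.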

Staphylococcus aureus [14] = experiment: Antibacterial activity against Staphylococcus aureus ATCC 29213 assessed as bacterial growth inhibition incubated for 18 to 24 hrs in presence of 150 mM NaCl by microtiter broth dilution method (reference value: 0.43 to > 71.5 uM); assay type: functional; settings: time 18-24 hrs
Staphylococcus aureus [15] = experiment: Antibacterial activity against Staphylococcus aureus ATCC 29213 assessed as bacterial growth inhibition incubated for 18 to 24 hrs in presence of 1 mM MgCl2 by microtiter broth dilution method (reference value: 0.43 to > 71.5 uM); assay type: functional; settings: time 18-24 hrs
Staphylococcus aureus [16] = experiment: Antibacterial activity against Staphylococcus aureus ATCC 29213 assessed as bacterial growth inhibition incubated for 18 to 24 hrs in presence of 2 mM CaCl2 by microtiter broth dilution method (reference value: 0.43 to > 71.5 uM); assay type: functional; settings: time 18-24 hrs
Staphylococcus aureus [17] = experiment: Antibacterial activity against Staphylococcus aureus ATCC 29213 assessed as bacterial growth inhibition incubated for 18 to 24 hrs in presence of […] by microtiter broth dilution method (reference value: 0.43 to > 71.5 uM); assay type: functional; settings: time 18-24 hrs
Escherichia coli [18] = experiment: Bactericidal activity against Escherichia coli O157:H7 CICC 21530 assessed as bacterial killing at 1 times MIC by time kill assay; assay type: functional, organism-based; settings: time 1085.0 min, TDE = time-dependent effect
Erythrocyte [19] = experiment: Hemolytic activity against human red blood cells assessed as hemoglobin release at 64 uM measured after 1 hr by microplate reader analysis; assay type: ADME, cell-based; how it was run: as §3

| Substance | MIC (Escherichia coli [1]) | MIC [2] | MIC (Vibrio parahaemolyticus) | MIC (Listeria monocytogenes [3]) | MIC (Listeria monocytogenes [4]) | MIC (Micrococcus luteus) | MIC (Pseudomonas fluorescens) | MIC (Staphylococcus aureus [5]) | MHC10 (Erythrocyte [6]) | selectivity ratio [7] | MIC (Escherichia coli [8]) | MIC (Escherichia coli [9]) | MIC (Escherichia coli [10]) | MIC (Escherichia coli [11]) | Activity (Cell membrane) | Activity (RAW264.7 [12]) | Activity (RAW264.7 [13]) | Activity (HepG2) | MIC (Staphylococcus aureus [14]) | MIC (Staphylococcus aureus [15]) | also measured |
| --- | --- | --- | --- | --- | --- | --- | --- | --- | --- | --- | --- | --- | --- | --- | --- | --- | --- | --- | --- | --- | --- |
| H-WLRAFRRLVRRLARGLRR-NH2 | 1.7 µM | 0.85 µM | 1.7 µM | 0.21 µM | 0.21 µM | 0.43 µM | 0.43 µM | 0.85 µM | 27.22 µM | 20.5 | 0.85 µM | 0.85 µM | 3.4 µM | 6.81 µM | Active | Dose-dependent effect | Active | Dose-dependent effect | 1.7 µM | 0.21 µM | IC50 (HepG2; HepG2, 24 h): 32 µM; MIC (Staphylococcus aureus [16]): 0.43 µM; MIC (Staphylococcus aureus [17]): 55 µM; Activity (Escherichia coli [18]): Tde; Activity (Erythrocyte [19]): Non-Toxic |
| H-WLRAFRRLVRRLARLLRR-NH2 | 26.6 µM | 3.32 µM | 6.65 µM | 3.32 µM | 3.32 µM | 13.3 µM | 53.2 µM | 3.32 µM | 53.18 µM | 4.83 | 1.66 µM | > 53.2 µM | > 53.2 µM | > 53.2 µM | inactive | Dose-dependent effect | Active | Dose-dependent effect | 26.6 µM | 0.83 µM | MIC (Staphylococcus aureus [16]): 13.3 µM; MIC (Staphylococcus aureus [17]): > 53.2 µM; Activity (Escherichia coli [18]): Tde; Activity (Erythrocyte [19]): Non-Toxic |
